Laboratory results as given in ChEMBL document CHEMBL3585299, “Design and synthesis of novel ROR inverse agonists with a dibenzosilole scaffold as a hydrophobic core structure” (Bioorg Med Chem, 2015).

How the values were obtained:
Format in all cases: cell-based
[1] = molecular target: T1, Nuclear receptor ROR-gamma (Homo sapiens) (UniProt P51449); assay: Inverse agonist activity at human ROR-gamma1 transfected in HEK293 cells at 10 uM after 16 hrs by luciferase reporter gene assay relative to control
T1 sequence (whole entry): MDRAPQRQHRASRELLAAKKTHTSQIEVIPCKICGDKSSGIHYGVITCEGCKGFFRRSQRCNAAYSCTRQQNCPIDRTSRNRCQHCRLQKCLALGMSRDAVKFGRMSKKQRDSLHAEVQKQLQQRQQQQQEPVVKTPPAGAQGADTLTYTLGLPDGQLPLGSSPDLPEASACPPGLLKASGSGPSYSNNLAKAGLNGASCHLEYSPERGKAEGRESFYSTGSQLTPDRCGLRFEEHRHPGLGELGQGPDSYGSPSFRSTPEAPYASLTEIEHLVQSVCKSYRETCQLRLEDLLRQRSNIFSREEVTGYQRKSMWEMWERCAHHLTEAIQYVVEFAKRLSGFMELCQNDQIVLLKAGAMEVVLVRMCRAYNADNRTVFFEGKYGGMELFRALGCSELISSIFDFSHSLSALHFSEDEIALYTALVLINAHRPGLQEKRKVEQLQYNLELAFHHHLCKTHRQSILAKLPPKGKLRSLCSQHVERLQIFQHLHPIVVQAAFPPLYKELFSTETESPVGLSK
Outline: (§1)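 HEK293 cells grown in DMEM with 5% FBS plus penicillin/streptomycin, 37 °C, 5% CO2, seeded at 20% confluence 24 h before transfection. Calcium phosphate cotransfection per well: 150 ng receptor expression plasmid, 500 ng luciferase reporter, 10 ng β-galactosidase vector. After 8 h, compound at 10 µM or DMSO for 16 h. Luciferase normalized to β-galactosidase, inhibition expressed as percent of control, transfections in triplicate.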

[2] = molecular target: T2, Nuclear receptor ROR-beta (Homo sapiens) (UniProt Q92753); assay: Inverse agonist activity at human ROR-beta1 transfected in HEK293 cells at 10 uM after 16 hrs by luciferase reporter gene assay relative to control; outline: as §1
T2 sequence (whole entry): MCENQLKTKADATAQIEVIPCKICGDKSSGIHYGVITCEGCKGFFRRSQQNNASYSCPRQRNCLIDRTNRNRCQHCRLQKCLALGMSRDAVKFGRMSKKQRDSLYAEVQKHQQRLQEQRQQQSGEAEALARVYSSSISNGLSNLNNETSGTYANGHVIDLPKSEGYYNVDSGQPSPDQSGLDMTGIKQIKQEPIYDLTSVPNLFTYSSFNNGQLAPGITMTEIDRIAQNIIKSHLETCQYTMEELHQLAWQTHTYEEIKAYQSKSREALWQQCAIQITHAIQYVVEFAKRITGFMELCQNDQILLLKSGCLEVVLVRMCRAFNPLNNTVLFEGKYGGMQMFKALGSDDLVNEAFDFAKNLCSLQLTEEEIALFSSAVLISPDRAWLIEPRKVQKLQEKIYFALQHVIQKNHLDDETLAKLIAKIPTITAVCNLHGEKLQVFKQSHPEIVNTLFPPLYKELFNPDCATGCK

[3] = molecular target: T3, Nuclear receptor ROR-gamma (Homo sapiens, UniProt P51449); assay: Inverse agonist activity at human ROR-gamma1 transfected in HEK293 cells after 16 hrs by luciferase reporter gene assay
T3 sequence (P51449 whole entry): T1 sequence (whole entry)

[4] = molecular target: T4, Nuclear receptor ROR-alpha (Homo sapiens, UniProt P35398); assay: Inverse agonist activity at human ROR-alpha1 transfected in HEK293 cells after 16 hrs by luciferase reporter gene assay
T4 sequence (P35398 whole entry): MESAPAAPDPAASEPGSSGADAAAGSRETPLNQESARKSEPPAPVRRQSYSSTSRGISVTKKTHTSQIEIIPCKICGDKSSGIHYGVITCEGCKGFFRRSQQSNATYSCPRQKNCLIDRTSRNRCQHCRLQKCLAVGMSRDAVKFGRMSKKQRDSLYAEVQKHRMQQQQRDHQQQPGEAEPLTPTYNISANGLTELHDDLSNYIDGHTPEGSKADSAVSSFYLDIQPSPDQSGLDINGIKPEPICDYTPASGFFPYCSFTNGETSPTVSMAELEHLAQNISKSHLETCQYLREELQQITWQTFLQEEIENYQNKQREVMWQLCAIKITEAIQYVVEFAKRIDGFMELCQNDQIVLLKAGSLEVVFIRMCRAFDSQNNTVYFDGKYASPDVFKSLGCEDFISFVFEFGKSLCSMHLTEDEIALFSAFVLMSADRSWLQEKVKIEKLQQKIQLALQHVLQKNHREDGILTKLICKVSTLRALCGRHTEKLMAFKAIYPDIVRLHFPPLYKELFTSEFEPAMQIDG

[5] = molecular target: T5, Nuclear receptor ROR-beta (Homo sapiens, UniProt Q92753); assay: Inverse agonist activity at human ROR-beta1 transfected in HEK293 cells after 16 hrs by luciferase reporter gene assay
T5 sequence (Q92753 whole entry): T2 sequence (whole entry)

| Compound | inhibition [1] [%] | inhibition [2] [%] | IC50 [3] [µM] | IC50 [4] [µM] | IC50 [5] [µM] |
| --- | --- | --- | --- | --- | --- |
| CCCC[Si]1(CCCC)c2ccccc2-c2ccccc21 | 13 | < 5 | – | – | – |
| CCCC[Si]1(CCCC)c2ccccc2-c2cc(CC)ccc21 | 18 | < 5 | – | – | – |
| CCCC[Si]1(CCCC)c2ccccc2-c2cc(C(C)O)ccc21 (stereo unspecified) | < 5 | < 5 | – | – | – |
| CCCCn1c(=O)c2ccccc2c2cc(CC)ccc21 | 37 | 29 | – | – | – |
| CCCC[Si]1(CCCC)c2ccccc2-c2cc(C(C)=O)ccc21 | < 5 | < 5 | – | – | – |
| CC[Si]1(CC)c2ccccc2-c2cc(C(O)(C(F)(F)F)C(F)(F)F)ccc21 | – | 28 | 4.2 | – | – |
| C[Si]1(C)c2ccccc2-c2cc(C(O)(C(F)(F)F)C(F)(F)F)ccc21 | – | 40 | – | – | – |
| CCCCn1c(=O)c2ccccc2c2cc(C(O)(C(F)(F)F)C(F)(F)F)ccc21 | – | – | 4.7 | 7.2 | 5.7 |
